F-actin modifier = modifiers of cytoskeleton assembly; HUVEC TNFa F-actin phalloidin imaging, high content; 91,000 tested, 0.18% active; inhibition, % at 2 µM;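 active = inhibition above the batch mean plus 3 SD and confirmed as a hit by visual image inspection, cut at about 30% in these data, passing the limit was not always enough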
H69AR inhibit = blocks growth of human H69AR lung tumor cells; H69AR lung tumor viability, ATP luminescence, 72 h; stronger effect = lower value; viability, % at 10 µM; 85,000 tested, 6% active; AID 598;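 active = viability at or below 40%; inactive = viability above 40%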;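 note: multidrug resistant small cell line overexpressing MRP-1 efflux transporter; 100% = mean luminescence of untreated control wells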
PTK2B oligo ant = antagonists of human Pyk2 oligomerization. Q14289. Q293 cells, Pyk2 FERM NanoBiT luminescence; stronger effect = lower value. z-score (the deposit names both 25 µM and 10 µM). 99,000 tested, 0.83% active. AID 1347419;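 active = Z-score of -3 or lower, scaled per plate to the spread of control and sample wells; inactive = z-score above -3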;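 note: negative z-score means lost luminescence so less FERM oligomerization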
Target sequence (Q14289 whole entry, looked up): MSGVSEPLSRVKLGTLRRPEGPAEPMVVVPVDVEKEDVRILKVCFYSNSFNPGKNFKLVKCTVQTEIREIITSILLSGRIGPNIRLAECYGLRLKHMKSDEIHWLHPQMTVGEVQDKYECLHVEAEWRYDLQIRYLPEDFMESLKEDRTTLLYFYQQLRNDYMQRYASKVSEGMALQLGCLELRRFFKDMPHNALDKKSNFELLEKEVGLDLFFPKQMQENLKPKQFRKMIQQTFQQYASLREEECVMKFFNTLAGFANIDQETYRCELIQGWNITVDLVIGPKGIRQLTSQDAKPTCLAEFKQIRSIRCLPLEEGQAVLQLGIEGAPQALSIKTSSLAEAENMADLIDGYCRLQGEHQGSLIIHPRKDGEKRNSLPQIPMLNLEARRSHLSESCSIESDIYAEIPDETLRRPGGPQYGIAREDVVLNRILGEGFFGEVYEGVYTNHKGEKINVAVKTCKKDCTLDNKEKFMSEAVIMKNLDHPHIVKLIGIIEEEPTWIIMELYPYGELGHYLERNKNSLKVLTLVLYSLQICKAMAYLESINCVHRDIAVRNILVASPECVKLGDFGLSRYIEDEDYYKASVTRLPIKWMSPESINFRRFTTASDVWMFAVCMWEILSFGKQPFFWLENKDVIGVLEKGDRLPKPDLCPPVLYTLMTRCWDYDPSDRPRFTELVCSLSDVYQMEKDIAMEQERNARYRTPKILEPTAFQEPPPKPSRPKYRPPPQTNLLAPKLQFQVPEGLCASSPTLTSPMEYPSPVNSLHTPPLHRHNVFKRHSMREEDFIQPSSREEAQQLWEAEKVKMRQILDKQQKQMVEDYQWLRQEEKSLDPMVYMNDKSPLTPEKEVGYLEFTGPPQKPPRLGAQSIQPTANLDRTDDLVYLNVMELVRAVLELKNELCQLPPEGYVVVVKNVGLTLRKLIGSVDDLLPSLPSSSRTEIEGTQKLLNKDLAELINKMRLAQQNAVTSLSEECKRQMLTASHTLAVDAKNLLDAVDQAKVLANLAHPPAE
Fibroblast inh = blocks proliferation of human lung fibroblasts | LL 47 human lung fibroblast viability, ATP luminescence; stronger effect = lower value | viability, % at 10 µM | 85,000 tested, 1.1% active | AID 719;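 active = viability at or below 50% in the single dose screen; inactive = viability above 50%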;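 note: compound exposure lasted 72 h before the ATP readout; 100% = median luminescence of untreated cell-only wells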
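Material: human LL 47 lung fibroblast cells; quantity: 1,150 cells/well; medium: IMEM plus 15% FBS; doses: 0.1% DMSO in all compound wells; timing: overnight attachment after seeding, then 72 h compound exposure at 37 °C; detection: CellTiter-Glo luminescence; measure: % viability of median cell-only signal; controls: cell-only wells, no compound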
HUVEC inhibit = blocks proliferation of human endothelial cells; HUVEC proliferation, CellTiter-Glo luminescence, 72 h; stronger effect = lower value; AID 648; 86,000 tested, 1.1% active; viability, % at 10 µM (by protocol);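 active = viability at or below 30%; inactive = viability above 30%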;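 note: 100% = median luminescence of DMSO-only cell control wells on each plate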
Jurkat tox 60K = cytotoxicity toward Jurkat cells; Jurkat E6.1 viability, ATP luminescence, 48 h; inhibition, % at 4 µM; 56,000 tested, 1.2% active; AID 463;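 active = inhibition above the mean inhibition of all tested compounds plus 3 SD, cut at about 28% in these data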
* = called active by the depositor. An excerpt weighted towards active compounds, which were near 6% of everything screened.

What do the screens show for `N#Cc1c(NCCN)nc(NCc2ccccc2)c2c1CCN(Cc1ccccc1)C2`?
F-actin modifier: -43; H69AR inhibit: 47; PTK2B oligo ant: 0.33; Fibroblast inh: 83; HUVEC inhibit: 18*

How did Cc1ccc(-c2nc(N/N=C/c3cccnc3)c3ccccc3n2)cc1 do in these assays?
F-actin modifier: -15; H69AR inhibit: 26*; PTK2B oligo ant: -2.9; Fibroblast inh: 50; HUVEC inhibit: 57

Results for CCN(CC)c1ccc2c(c1)OC(N)=C(C#N)C2c1cccnc1 (centres undefined) ?
F-actin modifier: -51; PTK2B oligo ant: -2.2; Jurkat tox 60K: 97*

Results for C=CCn1c(SC/C=C/c2ccccc2)nnc1-c1sc(N)nc1C ?
F-actin modifier: -4; H69AR inhibit: 88; PTK2B oligo ant: -0.79; Fibroblast inh: 103; HUVEC inhibit: 101; Jurkat tox 60K: -2

What do the screens show for `CN(C)CCNc1ncnc2c1sc1nc(N3CCOCC3)c3c(c12)CC(C)(C)SC3`?
F-actin modifier: -44; H69AR inhibit: 94; PTK2B oligo ant: -0.73; Fibroblast inh: 16*; HUVEC inhibit: 17*

What do the screens show for `COC1(OC)N=C(N)C2(C#N)C(c3ccc(F)cc3)C12C#N` (centres undefined)?
H69AR inhibit: 88; PTK2B oligo ant: 0.81; Fibroblast inh: 95; HUVEC inhibit: 86; Jurkat tox 60K: 4

What do the screens show for `O=C1CC(Cc2ccccc2)C(=O)N1CCCn1ccnc1` (centres undefined)?
F-actin modifier: 7; H69AR inhibit: 85; Fibroblast inh: 97; HUVEC inhibit: 96

What do the screens show for `Oc1ccccc1/C=N/Nc1nccnc1Cl`?
H69AR inhibit: 43; PTK2B oligo ant: -0.06; Fibroblast inh: 32*; HUVEC inhibit: 59

What do the screens show for `COc1ccc(N(Cc2ccccc2)S(=O)(=O)c2cccc(C(=O)NC3=NCCS3)c2)cc1`?
F-actin modifier: 16; H69AR inhibit: 70; PTK2B oligo ant: -3.3*; Fibroblast inh: 100; HUVEC inhibit: 78

What do the screens show for `COc1ccc(-c2csc(NC(=O)C3CCCCN3S(=O)(=O)c3ccccc3)n2)cc1` (centres undefined)?
F-actin modifier: 3; H69AR inhibit: 44; PTK2B oligo ant: -3.4*; Fibroblast inh: 104; HUVEC inhibit: 82

What do the screens show for `COc1ccc2oc(C(=O)C3CC3)c(NC(=O)CCCN3C(=O)c4ccccc4C3=O)c2c1`?
H69AR inhibit: 31*; Fibroblast inh: 92; HUVEC inhibit: 86; Jurkat tox 60K: 9

What do the screens show for `CCC(C)c1ccc2oc(-c3ccc(NC(=O)Cn4cnc5c(=O)n(C)c(=O)n(C)c54)cc3)nc2c1` (centres undefined)?
F-actin modifier: -13; H69AR inhibit: 25*; PTK2B oligo ant: -2.3; Fibroblast inh: 34*; HUVEC inhibit: 42; Jurkat tox 60K: -2

Results for CCOc1cc(N2CCOCC2)c(OCC)cc1NC(=O)COc1ncnc2ccc(Br)cc12 ?
F-actin modifier: -8; H69AR inhibit: 47; PTK2B oligo ant: 1.6; Fibroblast inh: 42*; HUVEC inhibit: 73

How did CC(=O)Nc1c(C(=O)N2CCCCCC2)cnn1-c1ccccc1Cl do in these assays?
F-actin modifier: 2; H69AR inhibit: 91; PTK2B oligo ant: 1.7; Fibroblast inh: 101; HUVEC inhibit: 102

Results for COc1cc(C#CC#CCN2CCCCC2)ccc1O ?
F-actin modifier: -3; H69AR inhibit: 3.6*; PTK2B oligo ant: -0.13; Fibroblast inh: 94; HUVEC inhibit: 98; Jurkat tox 60K: 18

How did O=C(Nc1nc(-c2cccs2)cs1)c1ccc(S(=O)(=O)N2CCCCC2)cc1 do in these assays?
F-actin modifier: 2; H69AR inhibit: 78; Fibroblast inh: 94; HUVEC inhibit: 80; Jurkat tox 60K: 31

What do the screens show for `O=C(Cn1nc(-c2ccccc2)c2ccccc2c1=O)Nc1ccc2c(c1)nc1n2CCOC1`?
F-actin modifier: -3; H69AR inhibit: 29*; PTK2B oligo ant: -1.4; Fibroblast inh: 102; HUVEC inhibit: 103; Jurkat tox 60K: 2

What do the screens show for `COc1ccc(C(=O)CSc2nnc(Cc3ccccc3)o2)cc1`?
F-actin modifier: 7; H69AR inhibit: 90; PTK2B oligo ant: 0.11; Fibroblast inh: 98; HUVEC inhibit: 109; Jurkat tox 60K: 4

How did CC(=O)Nc1ccc(S(=O)(=O)N2CCCc3ccccc32)cc1 do in these assays?
F-actin modifier: -13; H69AR inhibit: 13*; PTK2B oligo ant: -0.74; Fibroblast inh: 70; HUVEC inhibit: 48; Jurkat tox 60K: 82*

How did Cc1nn(C(=O)c2c([N+](=O)[O-])cnn2C)c(C)c1Cl do in these assays?
F-actin modifier: -7; H69AR inhibit: 99; PTK2B oligo ant: -0.09; Fibroblast inh: 97; HUVEC inhibit: 95

How did COc1ccc(O)c(C(=O)CC(=O)c2ccc(F)cc2)c1 do in these assays?
PTK2B oligo ant: -0.08; Jurkat tox 60K: 24

What do the screens show for `CCn1c(-c2ccc(N(C)C)cc2)nc2ccccc21`?
F-actin modifier: -41; H69AR inhibit: 102; PTK2B oligo ant: 0.22; Fibroblast inh: 91; HUVEC inhibit: 78; Jurkat tox 60K: 50*

How did O=C1c2ccccc2C(=O)N1CCCc1c[nH]c2ccc(Cl)cc12 do in these assays?
PTK2B oligo ant: -0.68

How did Cc1ccc(-n2cnc3cc(NCc4cccs4)ccc32)cc1 do in these assays?
F-actin modifier: 5; H69AR inhibit: 81; PTK2B oligo ant: -1.5; Fibroblast inh: 94; HUVEC inhibit: 118

What do the screens show for `COC(=O)c1sc(NC(=O)CSc2nnnn2-c2cccc(OC)c2)nc1C`?
F-actin modifier: -2; H69AR inhibit: 43; PTK2B oligo ant: -0.27; Fibroblast inh: 95; HUVEC inhibit: 78

Results for COC(=O)[C@H](CCSC)NC(=O)NCc1ccc(S(N)(=O)=O)cc1 ?
F-actin modifier: -7; H69AR inhibit: 1.9*; PTK2B oligo ant: 0.33; Fibroblast inh: 99; HUVEC inhibit: 90; Jurkat tox 60K: 1

How did Cc1n[nH]c(C)c1S(=O)(=O)N1CCCC(C(=O)NC2CCCCC2)C1 (centres undefined) do in these assays?
H69AR inhibit: 84; Fibroblast inh: 91; HUVEC inhibit: 90; Jurkat tox 60K: -2

Results for CCOC(=O)C1=C(C)N(c2ccccc2)C(=O)NC1c1cccc([N+](=O)[O-])c1 (centres undefined) ?
PTK2B oligo ant: -1.2

Results for O=c1c2ccccc2nc(SCc2cc(F)ccc2F)n1C1CCCC1 ?
F-actin modifier: -30; PTK2B oligo ant: -0.04

Results for COc1ccc(C(=O)CSc2nnc(-c3ccc(C)cc3)o2)cc1 ?
F-actin modifier: -9; H69AR inhibit: 102; PTK2B oligo ant: 0.51; Fibroblast inh: 94; HUVEC inhibit: 81; Jurkat tox 60K: -3

Results for Cc1ccc(C)c(NC(=O)c2nnn(Cc3ccccc3C)c2N)c1 ?
F-actin modifier: -28; H69AR inhibit: 92; PTK2B oligo ant: -0.13; Fibroblast inh: 96; HUVEC inhibit: 90; Jurkat tox 60K: 7
